Three compounds from ChEMBL document CHEMBL1126008, “Decorporation of aged americium deposits by oral administration of lipophilic polyamino carboxylic acids” (1992) can be followed below.

Assay [1] deals with Rattus norvegicus. Description: Reduction in both femora 241Am after daily feeding of 200 uM of the compound/kg of body weight to rats for 10 days. Type of assay: functional. The gist of the method:
(§1)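 Sprague-Dawley rats aged 60 days, nine per group. ²⁴¹Am in citrate buffer pH 3.5 given as a single jugular iv injection. From one week later, compound given at 50 μmol/rat (about 200 μmol/kg) in a daily 25 g chow ration for 10 days; untreated controls. Tissues counted for ²⁴¹Am at necropsy. Reduction = […]. p values given.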

Assay [2] concerns Rattus norvegicus. The assay is described as follows: Reduction in carcass 241Am after daily feeding of 200 uM of the compound/kg of body weight to rats for 10 days. Type of assay: functional. The gist of the method:
as §1

Assay [3] concerns Rattus norvegicus. The assay is described as follows: Reduction in whole body 241Am after daily feeding of 200 uM of the compound/kg of body weight to rats for 10 days. The format is functional. The procedure, abridged:
as §1

Assay [4] has as its system Rattus norvegicus. Description: Reduction in liver 241Am after daily feeding of 200 uM of the compound/kg of body weight to rats for 10 days. The format is functional. The gist of the method: as §1
Assay [5] concerns Rattus norvegicus. Description: Weight gain after daily feeding of 200 uM of the compound/kg of body weight to rats for 10 days. The format is functional. The gist of the method:
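Sprague-Dawley rats aged 60 days, nine per group, given ²⁴¹Am iv (jugular, citrate pH 3.5) one week before feeding began. Compound given at 50 μmol/rat (about 200 μmol/kg) daily in 25 g chow for 10 days; untreated controls. Weight gain over the feeding period reported as mean ± deviation.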

Assay [6] relates to Rattus norvegicus. Description: Reduction in one kidney 241AM after daily feeding of 200 uM of the compound/kg of body weight to rats for 10 days. Type of assay: functional. The procedure, abridged: as §1
The subject of a further assay is Canis familiaris. The assay is described as follows: In vitro elimination of Pu (given as citrate) from in vivo tagged canine liver cytosol after administration of the compound; value expressed as following filtrate to residue activity. The format is functional, Canis lupus familiaris. The procedure, abridged: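 Liver homogenate in 0.25 M sucrose from a dog injected with Pu-citrate 7 days before sacrifice. Spun 20 min at 40000g to give cytosol, which was dialyzed against 50 mM TRIS-HCl. Cytosol mixed 1:1 with 4 mM compound (stock) in 0.1 M TRIS-HCl, pH 7.5, 270–300 mOsm. Incubated 2 h at 40 °C, then pressure-filtered through a 10000 Da cutoff. Read-out: Pu filtrate/residue ratio; control had no compound.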

The species entered for assay [7] is Rattus norvegicus. The assay is described as follows: Percent retention in rat liver was measured in situ using intestinal tied-loop technique. Type of assay: functional, organism-based.
Assay [8] is filed under the species Rattus norvegicus. The assay is described as follows: Percent retention in rat lumen was measured in situ using intestinal tied-loop technique. The format is functional, organism-based.
Assay [9] is filed under the species Rattus norvegicus. Description: Percent retention in rat visera was measured in situ using intestinal tied-loop technique. The format is functional, organism-based.
For assay [10], the species on record is Rattus norvegicus. The assay is described as follows: Percent retention in rat gut section was measured in situ using intestinal tied-loop technique. The format is functional, organism-based.
The species entered for assay [11] is Rattus norvegicus. The assay is described as follows: Percent retention in rat carcass was measured in situ using intestinal tied-loop technique. Type of assay: functional, organism-based.

`CCCCCCCCCCCCCCCCCCCCCCN(CCN(CCN(CCN(CC(=O)O)CC(=O)O)CC(=O)O)CC(=O)O)CC(=O)O`: the Reduction in the assay on Rattus norvegicus [1] came out at 32%; in the assay with Rattus norvegicus [2], 37%; in the assay with Rattus norvegicus [3], 44%; with Rattus norvegicus [4], 89%; in the assay with Rattus norvegicus [6] it was 26%. The compound further gave a Weight with Rattus norvegicus [5] of 70.2 g.

Consider `CCCCCCCCN(CCN(CCN(CCN(CC(=O)O)CC(=O)O)CC(=O)O)CC(=O)O)CC(=O)O`, for which the Activity with Canis familiaris turned out to be 0.16.

Consider `CCCCCCCCCCCCN(CCN(CCN(CCN(CC(=O)O)CC(=O)O)CC(=O)O)CC(=O)O)CC(=O)O`, for which the Reduction with Rattus norvegicus [1] amounted to 17%; in the assay on Rattus norvegicus [2], 20%; with Rattus norvegicus [3], 29%; in the assay on Rattus norvegicus [4], 71%; in the assay on Rattus norvegicus [6], 23%. Moreover, the Retention in the assay listed under Rattus norvegicus [7] was 3%; in the assay filed under Rattus norvegicus [8] it was 73%; in the assay listed under Rattus norvegicus [9] it was 4%; in the assay listed under Rattus norvegicus [10], 73%; in the assay listed under Rattus norvegicus [11] it was 20%. In the assay on Canis familiaris, this compound registered an Activity of 0.26. Besides, in the assay with Rattus norvegicus [5], the Weight is given as 55.7 g.
